Assay results published in ChEMBL document CHEMBL1155020, “Trithiocarbonates as a novel class of HDAC inhibitors: SAR studies, isoenzyme selectivity, and pharmacological profiles” (J Med Chem, 2008).
Active and inactive are the calls of the source. The rule behind the calls is not given here.

Experiments:
Histone deacetylase [1] = assay: Inhibition of nuclear HDAC isolated from human HeLa cells; format: cell-based
Histone deacetylase 1 [2] = target: T1, Histone deacetylase 1 (Homo sapiens, UniProt Q13547); assay: Inhibition of recombinant HDAC1 expressed in HEK293 cells; format: cell-based
Histone deacetylase [3] = assay: Inhibition of HDAC in human HeLa cells assessed as induction of histone H3 hyperacetylation after 24 hrs; format: cell-based
[4] = target: T2, Histone deacetylase (Homo sapiens) (UniProt Q13547+O15379+Q9UBN7+Q92769+Q9UQL6+Q8WUI4+Q9BY41+Q96DB2+P56524+Q9UKV0+Q969S8); assay: Inhibition of HDAC in human RKO cells assessed as induction of histone H3 lysine 1 to 20 hyperacetylation at 1 to 10 uM after 24 hrs by Western blotting; format: cell-based
Outline: (§1)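 RKO cells were treated for 24 h with compound at 1, 3 and 10 µM. Lysates were run on SDS-PAGE and Western blots probed for histone H3 S10 phosphorylation and histone H3 K1-20 acetylation, with β-actin reprobe as control.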

HeLa [5] = assay: Cytotoxicity against human HeLa cells after 72 hrs by alamar blue assay; format: functional, cell-based
Outline: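 HeLa cells were seeded at densities allowing growth through 72 h of compound exposure at 37 °C, 5% CO2. Viability was read by Alamar Blue (resazurin) reduction. Replicate assays were averaged, and IC50 was taken from concentration-effect curves.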

[6] = target: T3, Protein deacetylase HDAC6 (Homo sapiens, UniProt Q9UBN7); assay: Inhibition of recombinant HDAC6 expressed in HEK293 cells; format: cell-based
T3 sequence (Q9UBN7 whole entry): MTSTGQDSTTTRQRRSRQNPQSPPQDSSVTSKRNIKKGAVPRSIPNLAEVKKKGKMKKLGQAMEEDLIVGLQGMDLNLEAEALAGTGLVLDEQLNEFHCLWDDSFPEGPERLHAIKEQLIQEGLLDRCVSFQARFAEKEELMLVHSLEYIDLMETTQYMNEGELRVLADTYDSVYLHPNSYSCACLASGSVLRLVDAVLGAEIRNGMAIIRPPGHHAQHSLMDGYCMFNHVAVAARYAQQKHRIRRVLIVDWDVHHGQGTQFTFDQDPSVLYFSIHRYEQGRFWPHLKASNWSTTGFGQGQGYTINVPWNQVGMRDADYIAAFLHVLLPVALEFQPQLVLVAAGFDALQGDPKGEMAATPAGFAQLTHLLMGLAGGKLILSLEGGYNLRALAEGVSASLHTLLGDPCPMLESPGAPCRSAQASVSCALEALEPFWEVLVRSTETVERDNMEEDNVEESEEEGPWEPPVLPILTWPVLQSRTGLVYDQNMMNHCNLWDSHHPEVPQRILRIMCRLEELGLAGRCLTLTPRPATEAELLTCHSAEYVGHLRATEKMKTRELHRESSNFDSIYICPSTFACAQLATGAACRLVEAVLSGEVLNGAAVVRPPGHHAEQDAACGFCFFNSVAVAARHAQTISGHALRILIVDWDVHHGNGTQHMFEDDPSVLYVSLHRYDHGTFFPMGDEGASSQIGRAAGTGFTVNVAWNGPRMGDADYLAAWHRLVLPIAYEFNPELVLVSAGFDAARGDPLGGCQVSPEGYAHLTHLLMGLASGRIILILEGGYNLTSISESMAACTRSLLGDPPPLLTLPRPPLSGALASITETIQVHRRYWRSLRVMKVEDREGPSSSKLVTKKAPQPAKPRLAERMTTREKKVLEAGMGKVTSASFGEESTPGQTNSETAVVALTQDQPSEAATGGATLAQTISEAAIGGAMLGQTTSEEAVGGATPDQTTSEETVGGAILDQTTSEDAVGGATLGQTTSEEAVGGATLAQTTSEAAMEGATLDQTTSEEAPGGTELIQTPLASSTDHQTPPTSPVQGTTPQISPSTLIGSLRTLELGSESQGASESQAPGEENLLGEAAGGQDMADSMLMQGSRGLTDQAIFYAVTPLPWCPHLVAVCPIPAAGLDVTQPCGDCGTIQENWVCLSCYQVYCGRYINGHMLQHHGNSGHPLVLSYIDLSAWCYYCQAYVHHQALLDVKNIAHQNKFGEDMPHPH

Histone deacetylase [7] = assay: Inhibition of HDAC in human HeLa cells; format: cell-based
[8] = target: T2, Histone deacetylase (Homo sapiens); assay: Inhibition of HDAC in human RKO cells assessed as induction of histone H3 serine 10 phosphorylation at 1 to 10 uM after 24 hrs by Western blotting; format: cell-based; outline: as §1
RKO [9] = assay: Induction of apoptosis in human RKO cells at 10 uM after 24 hrs by flow cytometry
RKO [10] = assay: Induction of apoptosis in human RKO cells assessed as accumulation at subG1 phase by flow cytometry; format: functional, cell-based
Outline: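 RKO cells were seeded at 5 × 10^5 per 10 cm dish and grown for 24 h in log phase. They were then exposed to compound at 1 and 10 µM for 24 h. Flow cytometry assigned cells to subG1 (apoptosis), G1 (2N), S and G2/M (4N).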

RKO [11] = assay: Cytotoxicity against arrested non proliferative human RKO cells after 24 hrs; format: functional, cell-based; conditions: in the assay text read “after 72 hrs” for “after 24 hrs”
Outline: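 Alamar Blue (resazurin) read-out of metabolic activity. RKO p21waf1 transfectant cells were arrested by inducing p21waf1 with 10 µM ponasterone A for 24 h, then seeded at 2 × 10^4 cells/well and treated with compound. IC50 was taken from the concentration-effect curve.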

[12] = target: T2, Histone deacetylase (Homo sapiens); assay: Inhibition of HDAC in human HeLa cells assessed as induction of p21waf1 at 50 uM after 24 hrs by Western blotting; format: cell-based
Outline: (§2)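 HeLa cells were treated with compound at 5 and 50 µM for 24 h, then lysed in Tris pH 8 RIPA-type buffer. Equal protein amounts were separated by SDS-PAGE and blotted to PVDF. Blots were probed for acetylated histone H3 K1-20 and p21waf1, then reprobed for β-actin as loading control.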

[13] = target: T2, Histone deacetylase (Homo sapiens); assay: Inhibition of HDAC in human HeLa cells assessed as induction of histone H3 hyperacetylation at 50 uM after 24 hrs by Western blotting; format: cell-based; outline: as §2
Histone deacetylase 1 [14] = target: T1, Histone deacetylase 1; assay: Inhibition of recombinant HDAC1 expressed in HEK293 cells at 30 uM; format: cell-based
HeLa [15] = assay: Cytotoxicity against human HeLa cells at 50 uM after 72 hrs by alamar blue assay; format: functional
[16] = target: T3, Protein deacetylase HDAC6; assay: Inhibition of recombinant HDAC6 expressed in HEK293 cells using variable substrate concentration by Lineweaver-Burke plot; format: cell-based
Outline: (§3)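 Inhibitor was used at 1/4, 1/2, 1, 2 and 4 times the IC50-derived concentration. Ki was obtained from Lineweaver-Burk plots, with y-axis intersection indicating substrate competition.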

[17] = target: T2, Histone deacetylase (Homo sapiens); assay: Inhibition of nuclear HDAC isolated from human HeLa cells at 30 uM; format: cell-free
Histone deacetylase 1 [18] = target: T1, Histone deacetylase 1; assay: Inhibition of recombinant HDAC1 expressed in HEK293 cells at 32 uM; format: cell-based
[19] = target: T2, Histone deacetylase (Homo sapiens); assay: Inhibition of HDAC in human HeLa cells at 50 uM; format: cell-based
Outline: (§4)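 HeLa cells were seeded at 5 × 10^3/well, grown for 24 h, and exposed to compound for 3 h. Cell-permeable Boc-K(Ac)-AMC was added for a further 3 h. Lysis/developer buffer containing trypsin and 10 µM TSA followed, with 3 h incubation. AMC fluorescence was read at ex 355/em 460 nm, and % inhibition was given at the stated concentration.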

[20] = target: T4, Protein deacetylase HDAC6 (Homo sapiens) (UniProt Q9UBN7); assay: Inhibition of recombinant HDAC6 expressed in HEK293 cells at 32 uM; format: cell-based
T4 sequence (whole entry): T3 sequence (Q9UBN7 whole entry)

[21] = target: T2, Histone deacetylase (Homo sapiens); assay: Inhibition of nuclear HDAC isolated from human HeLa cells at 32 uM; format: cell-free
[22] = target: T4, Protein deacetylase HDAC6 (Homo sapiens); assay: Inhibition of HDAC6 in human A549 NSCLC cells assessed as induction of alpha-tubulin hyperacetylation at 10 uM after 24 hrs by Western blotting; format: cell-based
Outline: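 A549 NSCLC cells were exposed to compound for 24 h and lysed. Western blots were probed for acetylated α-tubulin and acetylated histone H3 K1-20, then reprobed with histone H3 and α-tubulin antibodies as controls.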

[23] = target: T2, Histone deacetylase (Homo sapiens); assay: Inhibition of HDAC in human HeLa cells at 32 uM; format: cell-based; outline: as §4
Histone deacetylase 1 [24] = target: T1, Histone deacetylase 1; assay: Inhibition of recombinant HDAC1 expressed in HEK293 cells using variable substrate concentration by Lineweaver-Burke plot; format: cell-based; outline: as §3

T1 sequence (Q13547 whole entry): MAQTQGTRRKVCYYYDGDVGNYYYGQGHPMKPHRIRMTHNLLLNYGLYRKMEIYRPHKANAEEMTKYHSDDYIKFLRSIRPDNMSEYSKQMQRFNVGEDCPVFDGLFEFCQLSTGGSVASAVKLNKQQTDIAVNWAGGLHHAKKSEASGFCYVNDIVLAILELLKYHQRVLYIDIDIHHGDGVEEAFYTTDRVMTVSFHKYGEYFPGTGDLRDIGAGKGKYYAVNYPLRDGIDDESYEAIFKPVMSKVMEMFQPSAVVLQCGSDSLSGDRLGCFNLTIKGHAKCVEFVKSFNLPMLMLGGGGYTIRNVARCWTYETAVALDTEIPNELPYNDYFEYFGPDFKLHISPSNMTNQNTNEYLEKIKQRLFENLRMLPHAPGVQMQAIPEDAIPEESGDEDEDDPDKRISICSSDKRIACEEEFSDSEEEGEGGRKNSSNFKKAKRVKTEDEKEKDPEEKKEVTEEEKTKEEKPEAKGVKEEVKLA

Structure (SMILES) | IC50 (Histone deacetylase [1]) [nM] | IC50 (Histone deacetylase 1 [2]) [nM] | IC50 (HeLa [5]) [nM] | IC50 [6] [nM] | IC50 (Histone deacetylase [7]) [nM] | further results
CCSC(=S)SCC(=O)c1ccc(CC(=O)NCc2ccccc2)s1 | 38 | 762 | 710 | 250 | 9840 | EC50 (Histone deacetylase [3]): 2400 nM; Activity [4]: Active; Activity [8]: Active
CCSC(=S)SCC(=O)c1ccc(C)cc1 | 375 | 6990 | – | 1250 | 81200 | EC50 (Histone deacetylase [3]): 4800 nM; Activity (RKO [9]): Active; Activity (RKO [10]): Active; Activity (RKO [11]): Active
CCSC(=S)SCC(=O)c1cccc(S(=O)(=O)Nc2ccc3c(c2)OCO3)c1 | 14 | 501 | 9180 | 431 | 1860 | Activity [12]: Active; Activity [13]: Active
CCSC(=S)SCC(=O)c1ccc(C(=O)Nc2ccc(Cl)cc2)cc1 | 79 | – | – | 1450 | – | inhibition (Histone deacetylase 1 [14]): 1%; inhibition at 50 µM (HeLa [15]): 0%
CCSC(=S)SCC(=O)c1ccn(S(=O)(=O)c2ccccc2)c1 | – | – | – | – | – | Ki [16]: 140 nM
CCNC(=S)NCC(=O)c1ccc(OC)cc1 | – | – | 5810 | – | – | inhibition [17]: -6%
CCSC(=S)OCC(=O)c1ccc(OC)cc1 | – | – | 2990 | – | – | inhibition (Histone deacetylase 1 [18]): 6%; inhibition [19]: 28%; inhibition [20]: 16%; inhibition [21]: 16%
CCSC(=S)SCC(=O)c1ccc(CC(=O)Nc2ccc(OC)cc2)s1 | 10 | 251 | 6610 | 116 | 7530 | EC50 (Histone deacetylase [3]): 760 nM
CCSC(=S)SCC(=O)c1cccc(S(=O)(=O)N(C)c2ccc(OC)cc2)c1 | 110 | 5330 | – | 2040 | – | inhibition at 50 µM (HeLa [15]): 43%
CCSC(=S)SCC(=O)c1cccc(NC(=O)c2ccccc2)c1 | 120 | 1220 | 8230 | 65 | 964 | Activity [22]: Active; Ki [16]: 110 nM
COc1ccc(C(=O)CSC(=S)N2CCOCC2)cc1 | – | – | – | – | – | inhibition (Histone deacetylase 1 [18]): 0%; inhibition [20]: -2%; inhibition [23]: 0%; inhibition [21]: 2%
CCSC(=S)SCC(=O)c1ccc(NC(C)=O)cc1 | 318 | 1680 | 1460 | 180 | 857 | –
CCOC(=S)SCC(=O)c1ccc(NC(C)=O)cc1 | 386 | 536 | 3610 | 90 | 26200 | EC50 (Histone deacetylase [3]): 2900 nM; Activity (RKO [9]): Active; Activity [4]: Active; Activity [8]: Active
CCSC(=S)NCC(=O)c1ccc(OC)cc1 | – | – | – | – | – | inhibition [20]: -8%; inhibition at 50 µM (HeLa [15]): 26%; inhibition [21]: -3%
CCSC(=S)SCC(=O)c1ccc(C(=O)NCc2ccccc2)cc1 | 90 | 5780 | 23900 | 830 | 1500 | –
CCSC(=S)SCC(=O)c1ccc(-c2ccc(CNc3cnc4ccccc4c3)cn2)s1 | 8 | 555 | 2700 | 438 | 683 | EC50 (Histone deacetylase [3]): 4800 nM; Activity (RKO [9]): Active
CCSC(=S)SCC(=O)c1ccc(S(=O)(=O)Nc2ccc(Cl)cc2)cc1 | 8 | 589 | 6080 | 340 | 299 | –
CCSC(=S)SCC(=O)c1ccc(Nc2ncnc3ccccc23)cc1 | 379 | 25800 | 2640 | 390 | 2990 | –
CCSC(=S)SCC(=O)c1ccc(CC(=O)NCCOc2ccccc2)s1 | 18 | 385 | 5780 | 204 | 624 | Ki (Histone deacetylase 1 [24]): 460 nM
